Data taken from ChEMBL document CHEMBL1147670, “2,6-disubstituted and 2,6,8-trisubstituted purines as adenosine receptor antagonists” (J Med Chem, 2006).
The source made the active and inactive calls. The rule behind the calls is not given here.

Legend:
[1] = biological target: T1, Adenosine receptor A1 (Homo sapiens) (UniProt P30542); test: Displacement of [3H]DPCPX from human adenosine A1 receptor expressed in CHO cells at 1 uM; format: cell-based
T1 sequence (whole entry): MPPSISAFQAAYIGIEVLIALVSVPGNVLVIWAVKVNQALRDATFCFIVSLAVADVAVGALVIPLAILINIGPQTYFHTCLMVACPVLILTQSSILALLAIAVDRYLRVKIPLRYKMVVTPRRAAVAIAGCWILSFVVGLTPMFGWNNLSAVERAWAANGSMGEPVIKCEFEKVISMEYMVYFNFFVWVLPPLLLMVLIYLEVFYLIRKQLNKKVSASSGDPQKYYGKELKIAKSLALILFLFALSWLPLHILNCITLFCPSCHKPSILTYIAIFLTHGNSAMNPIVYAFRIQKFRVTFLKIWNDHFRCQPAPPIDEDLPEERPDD
In short: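 Inhibition of specific [³H]DPCPX binding to human A1 receptors in CHO cells by test compound at 1 µM, reported as % displacement, n = 2.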

Adenosine receptor A2a [2] = biological target: T2, Adenosine receptor A2a (Homo sapiens, UniProt P29274); test: Displacement of [3H]ZM 241385 from human adenosine A2a receptor expressed in HEK293 cells at 1 uM; format: cell-based
T2 sequence (P29274 whole entry): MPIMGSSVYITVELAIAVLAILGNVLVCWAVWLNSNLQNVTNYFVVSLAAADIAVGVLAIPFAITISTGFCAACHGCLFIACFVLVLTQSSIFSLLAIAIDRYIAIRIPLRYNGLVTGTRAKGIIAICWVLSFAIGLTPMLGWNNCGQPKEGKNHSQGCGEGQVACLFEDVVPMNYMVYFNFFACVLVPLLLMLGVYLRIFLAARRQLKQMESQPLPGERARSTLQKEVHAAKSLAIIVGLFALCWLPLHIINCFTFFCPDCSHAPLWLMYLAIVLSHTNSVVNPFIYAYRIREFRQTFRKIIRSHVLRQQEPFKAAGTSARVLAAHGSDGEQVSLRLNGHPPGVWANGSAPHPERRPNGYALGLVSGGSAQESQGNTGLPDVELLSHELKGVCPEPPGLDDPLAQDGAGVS
In short: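 Single-point screen at 1 µM for % displacement of specific [³H]ZM 241385 binding at human A2A receptors in HEK 293 cells, n = 2.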

Adenosine receptor A3 = biological target: T3, Adenosine receptor A3 (Homo sapiens, UniProt P0DMS8); test: Displacement of [125I]AB-MECA from human adenosine A3 receptor expressed in HEK293 cells; format: cell-based
T3 sequence (P0DMS8 whole entry): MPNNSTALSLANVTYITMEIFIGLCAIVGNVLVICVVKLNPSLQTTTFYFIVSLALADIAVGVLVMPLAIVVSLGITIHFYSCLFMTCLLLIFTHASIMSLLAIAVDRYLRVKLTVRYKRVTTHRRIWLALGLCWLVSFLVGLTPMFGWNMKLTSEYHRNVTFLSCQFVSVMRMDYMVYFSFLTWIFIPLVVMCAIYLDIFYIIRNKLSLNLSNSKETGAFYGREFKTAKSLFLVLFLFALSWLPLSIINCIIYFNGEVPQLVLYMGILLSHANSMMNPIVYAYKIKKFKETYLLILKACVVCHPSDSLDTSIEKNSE

Adenosine receptor A1 [3] = biological target: T4, Adenosine receptor A1 (Homo sapiens, UniProt P30542); test: Displacement of [3H]DPCPX from human adenosine A1 receptor expressed in CHO cells; format: cell-based
T4 sequence (P30542 whole entry): T1 sequence (whole entry)
In short: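 Competition binding against [³H]DPCPX (K_D 1.6 nM) at human A1 receptors expressed in CHO cells. Ki was derived by nonlinear regression, mean ± SEM, n = 3.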

Adenosine receptor A2a [4] = biological target: T2, Adenosine receptor A2a; test: Displacement of [3H]ZM 241385 from human adenosine A2a receptor expressed in HEK293 cells; format: cell-based
In short: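 Radioligand competition using [³H]ZM 241385 (K_D 1.0 nM) at human A2A receptors expressed in HEK 293 cells. Ki was obtained by nonlinear regression, ± SEM, n = 3.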

[5] = biological target: T1, Adenosine receptor A1 (Homo sapiens); test: Activity against human adenosine A1 receptor in CHO cells by increase of forskolin-induced cAMP production at 100 nM; format: functional, cell-based; settings: filed as antagonist
In short: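 Human A1-expressing CHO monolayers were preincubated 30 min at 37 °C with adenosine deaminase (0.8 IU/mL), rolipram and cilostamide (50 µM each) in HEPES/DMEM pH 7.4. Test compound at 100 nM was added for 10 min, then forskolin 10 µM for 15 min, and the reaction was stopped with ice-cold 0.1 M HCl. cAMP was measured by [³H]cAMP competition for PKA. Forskolin alone was set at 100% and CPA 1 µM at 0%. At least three experiments in duplicate.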

Adenosine receptor A1 [6] = biological target: T4, Adenosine receptor A1; test: (§1) Activity against human adenosine A1 receptor in CHO cells assessed by the antagonizing effect of 100 nM CPA on forskolin-induced cAMP production; format: functional, cell-based
In short: (§2)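 Whole-cell cAMP assay in CHO cells expressing human A1 receptor, 2 × 10⁵ cells/well grown overnight as a monolayer. Cells were pretreated 30 min at 37 °C with adenosine deaminase 0.8 IU/mL, rolipram 50 µM and cilostamide 50 µM in HEPES/DMEM pH 7.4. Compound was then given against 100 nM CPA, followed by forskolin 10 µM for 15 min. cAMP was measured by [³H]cAMP/PKA competition. A full concentration-response curve gave K_B.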

[7] = biological target: Adenosine receptors; A1 & A2a (Homo sapiens) (UniProt P30542+P29274); test: Selectivity for human adenosine A1 receptor over adenosine A2a receptor; format: protein assay
Chain of Adenosine receptors; A1 & A2a (Homo sapiens) (P29274 whole entry, looked up, one chain of several): as the sequence (P29274 whole entry) above
In short: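 Ki values from radioligand displacement binding at each receptor. Human A1 expressed in CHO cells with [3H]DPCPX (KD 1.6 nM); human A2A expressed in HEK 293 cells with [3H]ZM 241385 (KD 1.0 nM). Ki from nonlinear regression, mean ± SEM (n = 3); selectivity compares the A1 and A2A Ki values.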

[8] = biological target: T1, Adenosine receptor A1 (Homo sapiens); test: as §1; format: functional, cell-based; in short: as §2

| SMILES | Activity (Adenosine receptor A2a [2]) [%] | Ki (Adenosine receptor A3) [nM] | Ki (Adenosine receptor A1 [3]) [nM] | Ki (Adenosine receptor A2a [4]) [nM] | other results |
| --- | --- | --- | --- | --- | --- |
| Clc1ccc(-c2nc(-c3ccc(Cl)cc3)c3[nH]cnc3n2)cc1 | 11 | 68 | – | – | Activity [1]: 21% |
| c1ccc(-c2nc(-c3ccccc3)c3nc(C4CCCC4)nc-3[nH]2)cc1 | – | 35 | 0.29 | 55 | Ratio Ki [7]: 190; Activity [8]: Active |
| Cn1c(C2CCCCC2)nc2c(-c3ccccc3)nc(-c3ccccc3)nc21 | 0 | – | – | – | Activity [1]: 24% |
| Clc1ccc(-c2nc(-c3ccccc3)c3[nH]cnc3n2)cc1 | – | 94 | 27 | 315 | – |
| Cc1ccc(-c2nc(-c3ccc(C)cc3)c3[nH]cnc3n2)cc1 | 4 | 9.3 | 235 | – | – |
| Clc1ccc(-c2[nH]c(-c3ccccc3)nc3nc(C4CCCCC4)nc2-3)cc1 | 24 | – | – | – | – |
| Clc1ccc(-c2nc(-c3ccccc3)nc3nc(C4CCCCC4)[nH]c23)cc1 | – | 243 | 25 | – | – |
| Clc1ccc(-c2[nH]c(-c3ccccc3)nc3nc(C4CCCCC4)nc2-3)cc1Cl | 20.3 | – | 37 | – | – |
| Cc1ccc(-c2nc(-c3ccccc3)c3[nH]cnc3n2)cc1 | – | 9.4 | 4 | 289 | – |
| c1ccc(-c2nc(-c3ccccc3)c3[nH]c(-c4ccccc4)nc3n2)cc1 | – | 49 | 21 | 66 | – |
| COc1ccc(-c2[nH]c(-c3ccccc3)nc3nc(C4CCCCC4)nc2-3)cc1 | 27 | 138 | 3.7 | – | – |

The next lines start with results.

| Activity (Adenosine receptor A2a [2]) [%] | Ki (Adenosine receptor A3) [nM] | Ki (Adenosine receptor A1 [3]) [nM] | Ki (Adenosine receptor A2a [4]) [nM] | SMILES | other results |
| --- | --- | --- | --- | --- | --- |
| – | 17 | 4.4 | 167 | CCCc1nc2nc(-c3ccccc3)nc(-c3ccccc3)c2[nH]1 | – |
| – | 9.5 | 0.82 | 148 | CC(C)c1nc2[nH]c(-c3ccccc3)nc(-c3ccccc3)c-2n1 | Activity [5]: Antagonist |
| – | 200 | 0.73 | 118 | c1ccc(-c2nc(-c3ccccc3)c3nc(C4CCCCC4)nc-3[nH]2)cc1 | IC50 (Adenosine receptor A1 [6]): 477 nM |
| 9 | – | – | – | Cc1ccc(-c2[nH]c(-c3ccccc3)nc3nc(C4CCCCC4)nc2-3)cc1 | – |
| – | 38 | 4.1 | 53 | c1ccc(-c2nc(-c3ccccc3)c3[nH]cnc3n2)cc1 | – |
| – | – | 36 | – | Cc1ccc(-c2nc(-c3ccccc3)nc3nc(C4CCCCC4)[nH]c23)cc1 | – |
| 37 | 165 | – | – | COc1ccc(-c2nc(-c3ccc(OC)cc3)c3[nH]cnc3n2)cc1 | Activity [1]: 40% |
| 47 | 4 | 32 | – | COc1ccc(-c2nc(-c3ccccc3)c3[nH]cnc3n2)cc1 | – |
